Tests used:
HCT-8 [1] = experiment: Cytotoxicity against human HCT8 cells after 72 hrs by SRB assay; assay type: functional, cell-based; conditions: HCT-8, 72 h
How it was run: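 SRB assay on HCT-8 cells seeded at 5000/well and allowed 24 h adherence at 37 °C in 5% CO2, then given 72 h continuous exposure across a 10–100 concentration range, eight wells per condition. Maximum final DMSO was 0.1%. Fixed cells were stained with 0.4% SRB in 1% acetic acid, solubilised in 10 mM Tris and read at 540 nm. IC50 is the concentration giving a 50% reduction in net protein increase versus control.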

HCT-8 [2] = experiment: Cytotoxicity against human HCT8 cells at 10 uM after 72 hrs by SRB assay; assay type: functional; conditions: HCT-8, 72 h
How it was run: (§1)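 Single-concentration growth inhibition of HCT-8 cells: seeded at 5000/well with 24 h adherence at 37 °C in 5% CO2, then 72 h continuous drug exposure, eight replicate wells. Maximum final DMSO was 0.1%, with DMSO and MMC controls. Protein was stained with 0.4% SRB in 1% acetic acid, solubilised in 10 mM Tris and absorbance read at 540 nm.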

HCT-8 [3] = experiment: Cytotoxicity against human HCT8 cells at 100 uM after 72 hrs by SRB assay; assay type: functional; conditions: HCT-8, 72 h; how it was run: as §1
HCT-8 [4] = experiment: Effect on cell cycle arrest in human HCT8 cells in normoxic condition assessed as DNA fragmentation at 10 uM after 48 hrs of drug washout by flow cytometry; assay type: functional
How it was run: (§2)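 HCT-8 cells in D-MEM high glucose with 10% FCS were seeded at 1–2 × 10^6 per 25 cm² flask, left to adhere overnight, then exposed to drug for 24 h under normoxia or hypoxia. Drug was washed out and cells reoxygenated for 48 h. Floating and adherent cells were pooled, fixed in 70% ice-cold ethanol and stained with PI (50 µg/ml) plus RNase A (5 U/ml) for 30 min. Phases and the sub-G1 hypodiploid fraction (DNA fragmentation) were read by flow cytometry.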

HCT-8 [5] = experiment: Cell cycle arrest in human HCT8 cells in normoxic condition assessed as accumulation at G2/M phase at 10 uM after 24 hrs of drug washout by flow cytometry; assay type: functional; how it was run: as §2
HCT-8 [6] = experiment: Effect on cell cycle arrest in human HCT8 cells in normoxic condition assessed as DNA fragmentation at 10 uM after 24 hrs by flow cytometry; assay type: functional; how it was run: as §2
HCT-8 [7] = experiment: Cell cycle arrest in human HCT8 cells in hypoxic condition assessed as accumulation at G0/G1 phase at 10 uM after 24 hrs of drug washout by flow cytometry; assay type: functional; how it was run: as §2
HCT-8 [8] = experiment: Cell cycle arrest in human HCT8 cells in normoxic condition assessed as accumulation at G2/M phase at 10 uM after 24 hrs by flow cytometry; assay type: functional; how it was run: as §2
HCT-8 [9] = experiment: Cell cycle arrest in human HCT8 cells in hypoxic condition assessed as accumulation at G2/M phase at 10 uM after 24 hrs of drug washout by flow cytometry; assay type: functional; how it was run: as §2
HCT-8 [10] = experiment: Effect on cell cycle arrest in human HCT8 cells in hypoxic condition assessed as DNA fragmentation at 10 uM after 24 hrs by flow cytometry; assay type: functional; how it was run: as §2
HCT-8 [11] = experiment: Cell cycle arrest in human HCT8 cells in hypoxic condition assessed as accumulation at S phase at 10 uM after 24 hrs by flow cytometry; assay type: functional; how it was run: as §2
HCT-8 [12] = experiment: Cell cycle arrest in human HCT8 cells in hypoxic condition assessed as accumulation at G2/M phase at 10 uM after 24 hrs by flow cytometry; assay type: functional; how it was run: as §2
HCT-8 [13] = experiment: Effect on cell cycle arrest in human HCT8 cells in hypoxic condition assessed as DNA fragmentation at 10 uM after 48 hrs of drug washout by flow cytometry; assay type: functional; how it was run: as §2
HCT-8 [14] = experiment: Cell cycle arrest in human HCT8 cells in normoxic condition assessed as accumulation at G0/G1 phase at 10 uM after 24 hrs by flow cytometry; assay type: functional; how it was run: as §2
HCT-8 [15] = experiment: Cell cycle arrest in human HCT8 cells in normoxic condition assessed as accumulation at G0/G1 phase at 10 uM after 24 hrs of drug washout by flow cytometry; assay type: functional
HCT-8 [16] = experiment: Cell cycle arrest in human HCT8 cells in hypoxic condition assessed as accumulation at G0/G1 phase at 10 uM after 24 hrs by flow cytometry; assay type: functional; how it was run: as §2
HCT-8 [17] = experiment: Cell cycle arrest in human HCT8 cells in normoxic condition assessed as accumulation at S phase at 10 uM after 24 hrs by flow cytometry; assay type: functional; how it was run: as §2

CCOC(=O)c1cnn(-c2ccncc2[N+](=O)[O-])c1N
IC50 (HCT-8 [1]): 58.2 µM
IC90 (HCT-8 [1]): > 100 µM
inhibition at 10 µM (HCT-8 [2]): 24.4%
inhibition at 100 µM (HCT-8 [3]): 69.7%

O=C(O)c1cnn2c1n[n+]([O-])c1cnccc12
inhibition at 10 µM (HCT-8 [2]): 13.2%
inhibition at 100 µM (HCT-8 [3]): 11.4%

[O-][n+]1nc2ccnn2c2cc(N3CCOCC3)ccc21
inhibition at 10 µM (HCT-8 [2]): 3.27%
inhibition at 100 µM (HCT-8 [3]): 25.8%

CCCCCOc1ccc2c(c1)n1nccc1n[n+]2[O-]
inhibition at 10 µM (HCT-8 [2]): -6.17%
inhibition at 100 µM (HCT-8 [3]): 38%

NC(=O)c1cnn(-c2ccncc2[N+](=O)[O-])c1N
inhibition at 10 µM (HCT-8 [2]): 9.72%
inhibition at 100 µM (HCT-8 [3]): 22.4%

COc1ccc(-c2ccc3c(c2)n2nccc2n[n+]3[O-])cc1
inhibition at 10 µM (HCT-8 [2]): 11%
inhibition at 100 µM (HCT-8 [3]): 21.6%

CN(C)CCOc1ccc2c(c1)n1nccc1n[n+]2[O-]
inhibition at 10 µM (HCT-8 [2]): -2.36%
inhibition at 100 µM (HCT-8 [3]): 42.3%

CN1CCN(c2ccc3c(c2)n2nccc2n[n+]3[O-])CC1
inhibition at 10 µM (HCT-8 [2]): 3.19%
inhibition at 100 µM (HCT-8 [3]): 32.4%

CO[C@@]12[C@H](COC(N)=O)C3=C(C(=O)C(C)=C(N)C3=O)N1C[C@@H]1N[C@@H]12 [MITOMYCIN]
Activity (HCT-8 [4]): 44%
IC50 (HCT-8 [1]): 0.083 µM
IC90 (HCT-8 [1]): 5.7 µM
Activity (HCT-8 [5]): 19.2%
Activity (HCT-8 [6]): 71.2%
Activity (HCT-8 [7]): 43.2%
Activity (HCT-8 [8]): 22.8%
Activity (HCT-8 [9]): 14.1%
Activity (HCT-8 [10]): 42.8%
Activity (HCT-8 [11]): 49.1%
Activity (HCT-8 [12]): 14.6%
Activity (HCT-8 [13]): 99%
Activity (HCT-8 [14]): 40.3%
Activity (HCT-8 [15]): 28.2%
Activity (HCT-8 [16]): 36.3%
Activity (HCT-8 [17]): 36.9%
